The values below come from PubChem BioAssay.

A number with no mark means an inactive call. Results filed as inconclusive are left out. Activity calls are given as the source filed them.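 The calls were made as follows, unless noted: active = viability at or below 27.92% in each of two runs, the all-compound median minus 4 SD; inconclusive = no clear call, values can overlap the other calls; inactive = the rest.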

Assay [1] in a line: S. cerevisiae growth inhibition in permissive medium (OD615), pilot counter-assay for S. cerevisiae lifespan shortening project, permissive growth control (AID 705;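 active = growth inhibition above 25% in both replicates, a cutoff set 3 SD above the mean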). As to conditions: OD615, 24 h, at 10 µM, active compounds read high. An outline of the steps: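 System: Engineered DeaD yeast | Buffer or medium: SC raffinose/galactose permissive medium | Doses: 10 µM single dose, 0.25% DMSO | Times: 24 h exposure, 30 °C | Measured by: OD615 turbidity read | Read-out: Yeast growth inhibition indicated by reduced 24 h OD615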

A short description of assay [2]: S. cerevisiae growth inhibition in restrictive medium, OD615, pilot screen, restrictive growth control, yeast lifespan reduction project (AID 706;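 active = growth inhibition above a set limit, 3 SD over mean compound inhibition, in both replicates, cut at about 43% in these data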;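 also: modified DeaD lifespan yeast strain shifted to restrictive glucose medium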). To be noted: OD615, 48 h, at 10 µM, active compounds read high. In a few lines: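 Assay system: engineered S. cerevisiae DeaD strain; Buffer or medium: CSMM-D glucose medium; Dosing: 10 µM compound, 0.25% DMSO; Times: cell pre-growth 4 h, compound exposure 48 h, 30 °C; Detection: absorbance (optical density) measured at 615 nm.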

Assay [3] in a line: doxorubicin toxicity protection in MRP-1 cells – H69AR cells, CellTiter-Glo, duplicate, MRP-1 activator project, pilot screen (AID 807;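 active = viability increase at or above a cutoff of the median across tested compounds plus 3 SD, cut at about 8.5% in these data, passing the limit was not always enough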;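 also: compound pretreatment 18-22 h then 72 h combined with doxorubicin; 0% = doxorubicin alone and 100% = vehicle without doxorubicin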). As to conditions: H69AR viability with doxorubicin, CellTiter-Glo luminescence; at 10 µM; active compounds read high. For orientation: In ATP-based viability assays light output follows the ATP content of the culture.
Assay [4] in a line: viability of HCT116 without oncogenic beta-catenin – human colon tumor cells, pilot screen (AID 823;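 active = cell viability at or below a set limit in both duplicate runs, the limit being the all-compound median minus 4 SD, cut at about 23% in these data, passing the limit was not always enough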;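 also: 0% = wells killed by 20 µM Hyamine and 100% = untreated DMSO cell wells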). To be noted: HCT116 beta-catenin knockout viability, CellTiter-Glo, 60 h; at 10 µM; active compounds read low.
Assay [5] is described as follows: viability of PTEN-null HCT116 cells – cell-based, HCT116 clonal line, CellTiter-Glo, pilot screen (AID 824).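 Also: 0% = 20 µM Hyamine control and 100% = vehicle cell control.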 As to conditions: HCT116 PTEN-deleted viability, 60 h, at 10 µM, active compounds read low.
The nature of assay [6]: RAM pathway blockade in budding yeast – dse1pr::URA3 reporter, 5-FOA selection, pilot screen (AID 869;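 active = inhibition over a set limit, the all-compound mean plus 3 SD, in both replicate runs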;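 also: 0% = DMSO wells with no growth and 100% = 10 µM 1-NA-PP1 with full growth; RAM network block rescues cells from 5-FOA so hits raise OD615 growth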). As to conditions: S. cerevisiae dse1pr::URA3 5-FOA growth, OD615, 2 d; at 10 µM; active compounds read high; strain carries analog-sensitive mutant Cbk1 kinase.
Assay [7] is described as follows: RAM signaling pathway blockade in yeast – S. cerevisiae, Pdr1DBD-CYC8 efflux-inhibited sensitized strain, primary screen (AID 1298;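 active = RAM network inhibition above 8.4% in each of two replicates, 3 SD over the compound average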;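 also: 0% = DMSO untreated cells without growth and 100% = 10 µM 1-NA-PP1 full growth; higher means more yeast growth rescued from 5-FOA killing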). To be noted: S. cerevisiae cbk1-as DSE1-URA3 strain, 5-FOA growth OD615, 2 d; at 50 µM; active compounds read high.

The viability is a read-out of living cells in per cent, often relative to untreated cells. The term inhibition denotes the share of the control response that was lost under treatment. On to `COc1ccc(S(=O)(=O)N2CCCC2C(=O)Nc2ccc(C(C)=O)cc2)cc1` (stereo unspecified), for which the growth inhibition is -19.4% in assay [1] and -11% in assay [2]. The viability increase in assay [3] is -0.66%. The viability in assay [4] is 97.6%; in assay [5], 95.8%. The inhibition in assay [6] is 2.13%. Moreover, the RAM network inhibition in assay [7] was 1.47%.
Take `O=C(O)c1ccc(NC(=O)C2C3CCC(C3)C2C(=O)O)cc1` (stereo unspecified): the results for the growth inhibition in assay [1] and in assay [2] were 7% and -0.915%, respectively. Also, the viability increase in assay [3] is -0.12%. The viability in assay [4] is 101%; in assay [5], 98.8%. Also, the inhibition in assay [6] is 0.345%. Besides, the RAM network inhibition in assay [7] was 0.46%.
`Cc1ccc2oc(=O)c3cnn(CC(=O)N4CCCCCC4)c3c2c1`: the growth inhibition in assay [1] is -11%; in assay [2], -0.055%. Also, the viability increase in assay [3] is -3.69%. The viability in assay [4] is 82.8%; in assay [5] it was 89.1%. For the same molecule, the inhibition in assay [6] was 1.46%. In addition, the RAM network inhibition in assay [7] was 2.05%.
Turning to `CC(=O)n1c2ccccc2c2c1c1ccccc1n2C`, the growth inhibition in assay [1] is 10.6%; in assay [2], 3.17%. Besides, the viability increase in assay [3] is -4.83%. For the same molecule, the viability was 96% in assay [4] and 82.6% in assay [5]. Further, the inhibition in assay [6] is 2.49%. Further, in assay [7], the RAM network inhibition is 2%.
`COCCNC(=O)c1cc2c(=O)n(C)c3ccccc3c2n1C`: the growth inhibition is -11.1% in assay [1] and -7.54% in assay [2]. The viability increase in assay [3] was -4.57%. In addition, the viability in assay [4] and in assay [5] was 84.4% in each case. The inhibition in assay [6] is 2.69%. The RAM network inhibition in assay [7] is 0.36%.
In the case of `Cn1c(=O)oc2cc(S(=O)(=O)N3CCCC(C(=O)N4CCn5c4nc4ccccc45)C3)ccc21` (stereo unspecified), the growth inhibition in assay [1] was -8.03%; in assay [2], -7.74%. The viability increase in assay [3] was -1.54%. The results for the viability in assay [4] and in assay [5] were 77.7% and 76.2%, respectively. Moreover, in assay [6], the inhibition is 0.695%. In assay [7], the RAM network inhibition is 1.49%.
`O=C(C(Cc1ccccc1)n1cccc1)N1CCN(C2CCCCC2)CC1` (stereo unspecified): the results for the growth inhibition in assay [1] and in assay [2] were -10.9% and -3.01%, respectively. The viability increase in assay [3] is -3.47%. Moreover, the viability in assay [4] was 81.8%; in assay [5], 88.7%. Besides, the inhibition in assay [6] was 1.42%. In addition, the RAM network inhibition in assay [7] is 8.24%.
`COc1c(C)cccc1C(=O)Nc1cc(-c2nn3c(C)nnc3s2)ccc1C`: the growth inhibition in assay [1] was 13.5%; in assay [2], 37%. Also, in assay [3], the viability increase was -5.61%. Besides, the viability in assay [4] was 73.9%; in assay [5] it was 64.2%. In addition, the inhibition in assay [6] is 2.07%. For the same molecule, the RAM network inhibition in assay [7] is 7.01%.
As for `COc1ccccc1-c1nnc(SCC(=O)Nc2ccc(Cl)cc2Cl)o1`, the growth inhibition was -2.08% in assay [1] and 9.34% in assay [2]. In addition, in assay [3], the viability increase was 2.61%. In addition, the viability was 97.4% in assay [4] and 91.1% in assay [5]. The inhibition in assay [6] is 1.71%. Further, the RAM network inhibition in assay [7] is 8.66%.
For the molecule `CCCCn1c(C(C)NC(=O)CC)nc2ccccc21` (stereo unspecified), the growth inhibition in assay [1] was -12.9%; in assay [2] it was -3.19%. The viability increase in assay [3] is -3.16%. The viability in assay [4] is 92.2%; in assay [5] it was 92.7%. In addition, the inhibition in assay [6] is 0.01%. Also, the RAM network inhibition in assay [7] is -0.63%.
On to `COc1cc(OC)c(C2CC(=O)N3CN(C)CSC3=C2C#N)cc1OC` (stereo unspecified), for which the growth inhibition in assay [1] was 19.5%; in assay [2] it was 60% (active). Also, the viability increase in assay [3] was -2.96%. Besides, the viability was 99.3% in assay [4] and 97.2% in assay [5]. Further, in assay [6], the inhibition was 1.06%. Besides, in assay [7], the RAM network inhibition is 9.58%.
Consider `Cc1sc(NC(=O)c2cccs2)c(C(N)=O)c1C`, for which the results for the growth inhibition in assay [1] and in assay [2] were -6.89% and 22.8%, respectively. Moreover, the viability increase in assay [3] is -6.53%. Further, the viability in assay [4] was 80.8%; in assay [5] it was 88.4%. In addition, in assay [6], the inhibition was 0.26%. Besides, the RAM network inhibition in assay [7] was -1.19%.
With `CCOc1ccc(N(CC(=O)N2CCN(c3ccccc3)CC2)S(=O)(=O)c2c(C)noc2C)cc1`, the growth inhibition was 1.67% in assay [1] and -1.08% in assay [2]. The viability increase in assay [3] was -5.76%. Moreover, the viability in assay [4] is 76.4%; in assay [5], 67.7%. Further, the inhibition in assay [6] is 1.49%. In assay [7], the RAM network inhibition was 1.85%.
For `O=C(CCS(=O)(=O)c1cccc2nonc12)NCCc1ccccc1Cl`, the figures for the growth inhibition in assay [1] and in assay [2] were -1.5% and -9.76%, respectively. Further, in assay [3], the viability increase is -5.15%. Besides, the viability was 91.2% in assay [4] and 82.9% in assay [5]. The inhibition in assay [6] is 1.33%. Also, in assay [7], the RAM network inhibition is 4.14%.
As for `O=C(Nc1ccc(N2CCN(C(=O)c3ccccc3)CC2)c(Cl)c1)c1ccco1`, the growth inhibition was 4.29% in assay [1] and 14.1% in assay [2]. Also, the viability increase in assay [3] was -3.69%. Further, the viability in assay [4] is 67%; in assay [5], 75.9%. For the same molecule, the inhibition in assay [6] is 3.31%. In addition, the RAM network inhibition in assay [7] was 5.57%.
On to `Cc1noc(NS(=O)(=O)c2ccc(NC(=O)c3cnc4scc(C)n4c3=O)cc2)c1C`, for which the growth inhibition in assay [1] was -2.39%; in assay [2], -5.18%. Further, in assay [3], the viability increase was 1.99%. Moreover, the viability in assay [4] and in assay [5] was 101% throughout. In assay [6], the inhibition was 2.61%. Besides, in assay [7], the RAM network inhibition is 6.1%.
Consider `COC(=O)C(C)Sc1nnc(Cc2cc(=O)[nH]c(=O)[nH]2)n1-c1cccc(OC)c1` (stereo unspecified), for which the results for the growth inhibition in assay [1] and in assay [2] were -7.95% and -0.1%, respectively. Besides, the viability increase in assay [3] was 0.21%. Besides, the viability in assay [4] is 104%; in assay [5], 108%. The inhibition in assay [6] is 2.8%. Further, in assay [7], the RAM network inhibition was 3%.
Regarding `Cc1c(C(=O)NCc2ccc3c(c2)OCO3)sc2nc(-c3ccccc3)cn12`, the growth inhibition in assay [1] was 5.98%; in assay [2], -4.12%. The viability increase in assay [3] was -0.35%. In addition, the viability in assay [4] is 111%; in assay [5] it was 103%. Also, the inhibition in assay [6] was 3.05%. In addition, the RAM network inhibition in assay [7] is 6.39%.
